Three compounds from ChEMBL document CHEMBL4118021, “Studies of TAK1-centered polypharmacology with novel covalent TAK1 inhibitors” (Bioorg Med Chem, 2017) can be followed below.

Holding throughout (type): cell-based
For assay [1], the target named is Serine/threonine-protein kinase Nek4 (Homo sapiens) (UniProt P51957). As to the kind of experiment: Inhibition of NEK4 in human SKCO1 cells at 1 uM after 4 hrs using biotin labeled DLKTQNVFLTR probe by mass-spectrometric analysis relative to control. In a few lines: (§1)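 Live SK-CO-1 cells exposed to compound at 1 μM or DMSO for 4 h (KiNativ). Lysates then labeled with lysine-reactive ATP/ADP-biotin probe, and probe-labeled kinase peptides quantified by mass spectrometry. Percent inhibition of probe-dependent recovery calculated relative to DMSO-treated cells.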
Chain of Serine/threonine-protein kinase Nek4 (Homo sapiens) (P51957 whole entry, looked up): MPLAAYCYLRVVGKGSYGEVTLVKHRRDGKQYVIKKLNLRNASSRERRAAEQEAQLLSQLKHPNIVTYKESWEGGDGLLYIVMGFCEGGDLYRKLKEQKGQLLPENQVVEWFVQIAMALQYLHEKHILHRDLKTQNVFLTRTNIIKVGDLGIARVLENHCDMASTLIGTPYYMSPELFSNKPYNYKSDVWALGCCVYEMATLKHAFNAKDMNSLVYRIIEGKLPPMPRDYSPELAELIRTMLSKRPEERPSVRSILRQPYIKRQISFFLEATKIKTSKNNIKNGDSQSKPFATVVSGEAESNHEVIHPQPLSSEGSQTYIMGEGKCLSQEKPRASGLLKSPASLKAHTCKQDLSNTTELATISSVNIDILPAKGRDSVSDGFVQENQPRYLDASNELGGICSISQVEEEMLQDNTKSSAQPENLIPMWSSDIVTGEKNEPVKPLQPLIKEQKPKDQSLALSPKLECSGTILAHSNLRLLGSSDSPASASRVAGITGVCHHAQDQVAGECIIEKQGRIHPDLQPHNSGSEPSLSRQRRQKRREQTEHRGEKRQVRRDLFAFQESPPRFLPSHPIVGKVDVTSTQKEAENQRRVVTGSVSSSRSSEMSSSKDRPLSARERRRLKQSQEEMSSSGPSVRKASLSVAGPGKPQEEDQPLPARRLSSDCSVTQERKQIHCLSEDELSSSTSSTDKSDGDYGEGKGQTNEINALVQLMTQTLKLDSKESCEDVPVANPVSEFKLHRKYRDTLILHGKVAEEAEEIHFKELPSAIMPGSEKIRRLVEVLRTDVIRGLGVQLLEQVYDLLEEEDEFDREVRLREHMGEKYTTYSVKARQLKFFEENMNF

The target of assay [2] is Microtubule-associated serine/threonine-protein kinase 3 (Homo sapiens) (UniProt O60307). As to the kind of experiment: Inhibition of MAST3 in human SKCO1 cells at 1 uM after 4 hrs using biotin labeled DLKPDNLLITSLGHIK probe by mass-spectrometric analysis relative to control.
Chain of Microtubule-associated serine/threonine-protein kinase 3 (Homo sapiens) (O60307 whole entry): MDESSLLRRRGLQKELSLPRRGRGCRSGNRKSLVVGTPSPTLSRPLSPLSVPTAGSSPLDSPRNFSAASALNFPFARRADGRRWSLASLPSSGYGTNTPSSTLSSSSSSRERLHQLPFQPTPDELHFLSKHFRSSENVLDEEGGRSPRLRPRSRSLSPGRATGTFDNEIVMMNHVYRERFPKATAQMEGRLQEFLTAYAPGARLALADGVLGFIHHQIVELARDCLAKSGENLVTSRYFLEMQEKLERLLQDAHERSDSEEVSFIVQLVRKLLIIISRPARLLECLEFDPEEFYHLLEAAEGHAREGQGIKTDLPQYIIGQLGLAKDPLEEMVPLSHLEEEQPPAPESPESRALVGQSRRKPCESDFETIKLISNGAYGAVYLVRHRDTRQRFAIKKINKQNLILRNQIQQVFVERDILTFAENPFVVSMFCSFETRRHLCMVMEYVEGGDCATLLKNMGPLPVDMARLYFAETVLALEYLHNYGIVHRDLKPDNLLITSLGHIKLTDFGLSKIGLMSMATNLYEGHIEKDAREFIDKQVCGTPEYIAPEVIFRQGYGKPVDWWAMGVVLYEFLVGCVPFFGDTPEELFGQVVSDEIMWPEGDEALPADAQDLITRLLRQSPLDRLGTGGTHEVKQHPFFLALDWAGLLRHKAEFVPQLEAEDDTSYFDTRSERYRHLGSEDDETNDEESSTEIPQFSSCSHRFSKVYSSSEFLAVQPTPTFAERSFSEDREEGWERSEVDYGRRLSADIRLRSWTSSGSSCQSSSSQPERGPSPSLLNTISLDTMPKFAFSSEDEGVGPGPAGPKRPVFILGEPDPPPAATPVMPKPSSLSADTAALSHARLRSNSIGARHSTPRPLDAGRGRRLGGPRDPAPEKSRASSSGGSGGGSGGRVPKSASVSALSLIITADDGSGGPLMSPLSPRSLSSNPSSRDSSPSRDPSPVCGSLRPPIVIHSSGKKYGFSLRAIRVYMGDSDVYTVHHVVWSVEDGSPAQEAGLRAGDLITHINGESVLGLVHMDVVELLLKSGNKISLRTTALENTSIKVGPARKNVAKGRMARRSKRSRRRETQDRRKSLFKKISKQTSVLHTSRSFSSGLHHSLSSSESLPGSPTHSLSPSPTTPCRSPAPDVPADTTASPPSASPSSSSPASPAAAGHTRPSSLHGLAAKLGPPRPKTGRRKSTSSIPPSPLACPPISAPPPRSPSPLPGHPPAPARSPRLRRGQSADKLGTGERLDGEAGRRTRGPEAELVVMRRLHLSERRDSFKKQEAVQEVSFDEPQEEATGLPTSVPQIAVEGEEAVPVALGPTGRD
The target in assay [3] is Dual specificity mitogen-activated protein kinase kinase 1 (Homo sapiens) (UniProt Q02750). As to the kind of experiment: Inhibition of MAP2K1 in human SKCO1 cells at 1 uM after 4 hrs using biotin labeled KLIHLEIKPAIR probe by mass-spectrometric analysis relative to control. The settings on record: pooled result: one value given for 2 cell lines, strains, targets or settings.
Chain of Dual specificity mitogen-activated protein kinase kinase 1 (Homo sapiens) (Q02750 whole entry): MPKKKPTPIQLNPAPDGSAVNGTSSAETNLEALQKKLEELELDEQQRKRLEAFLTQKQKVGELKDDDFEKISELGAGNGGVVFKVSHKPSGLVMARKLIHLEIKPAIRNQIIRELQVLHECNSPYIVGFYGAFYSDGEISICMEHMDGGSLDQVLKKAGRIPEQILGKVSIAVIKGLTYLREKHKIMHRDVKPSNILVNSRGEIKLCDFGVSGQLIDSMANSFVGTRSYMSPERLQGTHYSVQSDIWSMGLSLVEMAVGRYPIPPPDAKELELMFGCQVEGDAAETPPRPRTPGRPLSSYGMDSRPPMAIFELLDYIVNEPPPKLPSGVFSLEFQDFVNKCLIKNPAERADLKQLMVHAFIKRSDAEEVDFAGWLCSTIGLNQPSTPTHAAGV

In assay [4] the target is MAP/microtubule affinity-regulating kinase 3 (Homo sapiens) (UniProt P27448). Briefly: Inhibition of MARK3 in human SKCO1 cells at 1 uM after 4 hrs using biotin labeled DLKAENLLLDADMNIK probe by mass-spectrometric analysis relative to control.
Chain of MAP/microtubule affinity-regulating kinase 3 (Homo sapiens) (P27448 whole entry, looked up): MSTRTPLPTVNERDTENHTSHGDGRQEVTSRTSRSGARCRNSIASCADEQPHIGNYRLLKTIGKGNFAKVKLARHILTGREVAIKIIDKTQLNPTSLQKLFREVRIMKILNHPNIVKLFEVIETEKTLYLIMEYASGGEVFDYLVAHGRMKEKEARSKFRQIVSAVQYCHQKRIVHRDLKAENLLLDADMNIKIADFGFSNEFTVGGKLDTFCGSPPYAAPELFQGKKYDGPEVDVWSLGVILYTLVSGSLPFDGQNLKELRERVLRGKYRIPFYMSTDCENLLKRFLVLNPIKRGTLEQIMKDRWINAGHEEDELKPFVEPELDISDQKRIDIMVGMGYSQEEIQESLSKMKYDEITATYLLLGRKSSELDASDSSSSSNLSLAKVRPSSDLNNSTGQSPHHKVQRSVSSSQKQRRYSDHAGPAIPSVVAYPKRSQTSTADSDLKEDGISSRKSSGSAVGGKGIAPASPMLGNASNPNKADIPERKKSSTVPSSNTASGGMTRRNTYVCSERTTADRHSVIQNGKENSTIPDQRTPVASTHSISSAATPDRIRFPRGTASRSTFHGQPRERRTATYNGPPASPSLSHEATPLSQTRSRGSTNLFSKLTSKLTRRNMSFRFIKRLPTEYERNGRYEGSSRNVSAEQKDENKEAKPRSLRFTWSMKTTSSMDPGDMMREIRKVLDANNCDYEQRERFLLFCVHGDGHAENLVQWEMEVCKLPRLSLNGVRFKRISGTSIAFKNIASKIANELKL
The target of assay [5] is Serine/threonine-protein kinase SMG1 (Homo sapiens) (UniProt Q96Q15). As to the kind of experiment: Inhibition of SMG1 in human SKCO1 cells at 1 uM after 4 hrs using biotin labeled DTVTIHSVGGTITILPTKTKPK probe by mass-spectrometric analysis relative to control. In a few lines:
as §1

Assay [6] has as its target Aurora kinase B (Homo sapiens) (UniProt Q96GD4). As to the kind of experiment: Inhibition of AurB in human SKCO1 cells at 1 uM after 4 hrs using biotin labeled SHFIVALKVLFK probe by mass-spectrometric analysis relative to control.
The target of assay [7] is T1, Aurora kinase A (Homo sapiens) (UniProt O14965).
T1 sequence (whole entry): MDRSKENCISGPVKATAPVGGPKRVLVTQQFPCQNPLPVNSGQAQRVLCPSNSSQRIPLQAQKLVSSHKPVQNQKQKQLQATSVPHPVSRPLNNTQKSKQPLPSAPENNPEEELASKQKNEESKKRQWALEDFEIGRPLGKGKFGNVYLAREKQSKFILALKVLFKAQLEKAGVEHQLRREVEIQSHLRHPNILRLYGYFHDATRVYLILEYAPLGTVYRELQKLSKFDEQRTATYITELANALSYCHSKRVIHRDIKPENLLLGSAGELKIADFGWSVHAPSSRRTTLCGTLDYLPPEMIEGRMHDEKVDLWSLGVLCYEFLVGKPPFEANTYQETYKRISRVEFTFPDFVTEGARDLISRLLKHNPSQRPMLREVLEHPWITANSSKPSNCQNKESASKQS
As to the kind of experiment: Inhibition of AurA in human SKCO1 cells at 1 uM after 4 hrs using biotin labeled FILALKVLFK probe by mass-spectrometric analysis relative to control. The method, boiled down: (§2)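 Live SK-CO-1 cells were treated 4 h with compound at 1 μM or DMSO, then lysed. Lysates were labeled with a lysine-reactive ATP/ADP-biotin probe and analysed by mass spectrometry. Percent inhibition is the loss of probe-dependent recovery of the kinase peptide relative to DMSO.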

The target of assay [8] is eIF-2-alpha kinase GCN2 (Homo sapiens) (UniProt Q9P2K8). Briefly: Inhibition of GCN2 domain2 in human SKCO1 cells at 1 uM after 4 hrs using biotin labeled DLKPVNIFLDSDDHVK probe by mass-spectrometric analysis relative to control.
The target of assay [9] is Interleukin-1 receptor-associated kinase 1 (Homo sapiens) (UniProt P51617). Briefly: Inhibition of IRAK1 in human SKCO1 cells at 1 uM after 4 hrs using biotin labeled AIQFLHQDSPSLIHGDIKSSNVLLDER probe by mass-spectrometric analysis relative to control.
Chain of Interleukin-1 receptor-associated kinase 1 (Homo sapiens) (P51617 whole entry, looked up): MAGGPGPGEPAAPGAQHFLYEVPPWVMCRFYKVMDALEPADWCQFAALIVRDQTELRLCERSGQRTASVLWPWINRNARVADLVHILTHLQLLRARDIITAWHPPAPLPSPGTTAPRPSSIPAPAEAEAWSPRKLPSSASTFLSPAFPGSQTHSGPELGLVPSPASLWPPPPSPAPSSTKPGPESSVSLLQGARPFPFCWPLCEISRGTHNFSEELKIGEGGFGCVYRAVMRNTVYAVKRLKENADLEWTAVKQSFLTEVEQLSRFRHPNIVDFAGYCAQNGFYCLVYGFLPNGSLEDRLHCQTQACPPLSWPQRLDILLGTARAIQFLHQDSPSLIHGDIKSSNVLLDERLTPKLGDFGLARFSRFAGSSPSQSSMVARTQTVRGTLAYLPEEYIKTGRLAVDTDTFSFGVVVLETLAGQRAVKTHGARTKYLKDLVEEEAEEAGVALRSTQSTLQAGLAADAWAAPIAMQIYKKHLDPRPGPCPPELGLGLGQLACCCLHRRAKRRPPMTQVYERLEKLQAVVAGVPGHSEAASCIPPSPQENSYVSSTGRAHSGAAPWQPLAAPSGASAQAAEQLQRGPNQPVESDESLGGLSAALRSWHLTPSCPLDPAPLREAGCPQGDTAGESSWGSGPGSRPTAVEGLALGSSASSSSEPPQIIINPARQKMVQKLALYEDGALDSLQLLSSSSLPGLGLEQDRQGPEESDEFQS
Assay [10] deals with 5'-AMP-activated protein kinase catalytic subunit alpha-1 (Homo sapiens) (UniProt Q13131). As to the kind of experiment: Inhibition of AMPKa1 in human SKCO1 cells at 1 uM after 4 hrs using biotin labeled DLKPENVLLDAHMNAK probe by mass-spectrometric analysis relative to control. In a few lines: as §2
Chain of 5'-AMP-activated protein kinase catalytic subunit alpha-1 (Homo sapiens) (Q13131 whole entry, looked up): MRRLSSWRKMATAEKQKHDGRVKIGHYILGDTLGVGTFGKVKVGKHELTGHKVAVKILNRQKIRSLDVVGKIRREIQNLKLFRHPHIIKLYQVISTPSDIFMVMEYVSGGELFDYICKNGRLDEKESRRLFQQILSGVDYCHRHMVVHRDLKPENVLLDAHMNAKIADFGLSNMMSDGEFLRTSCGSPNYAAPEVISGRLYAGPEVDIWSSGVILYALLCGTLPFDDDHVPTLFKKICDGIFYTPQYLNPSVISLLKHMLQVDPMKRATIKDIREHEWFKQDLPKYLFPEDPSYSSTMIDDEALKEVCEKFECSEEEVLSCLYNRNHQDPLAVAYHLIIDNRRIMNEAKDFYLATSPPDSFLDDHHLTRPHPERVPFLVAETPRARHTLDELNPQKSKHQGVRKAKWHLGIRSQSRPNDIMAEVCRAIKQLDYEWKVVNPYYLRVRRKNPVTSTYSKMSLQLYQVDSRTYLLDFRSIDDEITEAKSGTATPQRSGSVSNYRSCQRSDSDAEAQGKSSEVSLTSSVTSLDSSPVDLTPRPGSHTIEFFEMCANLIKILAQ
Assay [11] deals with T2, Serine/threonine-protein kinase Nek9 (Homo sapiens) (UniProt Q8TD19).
T2 sequence (whole entry): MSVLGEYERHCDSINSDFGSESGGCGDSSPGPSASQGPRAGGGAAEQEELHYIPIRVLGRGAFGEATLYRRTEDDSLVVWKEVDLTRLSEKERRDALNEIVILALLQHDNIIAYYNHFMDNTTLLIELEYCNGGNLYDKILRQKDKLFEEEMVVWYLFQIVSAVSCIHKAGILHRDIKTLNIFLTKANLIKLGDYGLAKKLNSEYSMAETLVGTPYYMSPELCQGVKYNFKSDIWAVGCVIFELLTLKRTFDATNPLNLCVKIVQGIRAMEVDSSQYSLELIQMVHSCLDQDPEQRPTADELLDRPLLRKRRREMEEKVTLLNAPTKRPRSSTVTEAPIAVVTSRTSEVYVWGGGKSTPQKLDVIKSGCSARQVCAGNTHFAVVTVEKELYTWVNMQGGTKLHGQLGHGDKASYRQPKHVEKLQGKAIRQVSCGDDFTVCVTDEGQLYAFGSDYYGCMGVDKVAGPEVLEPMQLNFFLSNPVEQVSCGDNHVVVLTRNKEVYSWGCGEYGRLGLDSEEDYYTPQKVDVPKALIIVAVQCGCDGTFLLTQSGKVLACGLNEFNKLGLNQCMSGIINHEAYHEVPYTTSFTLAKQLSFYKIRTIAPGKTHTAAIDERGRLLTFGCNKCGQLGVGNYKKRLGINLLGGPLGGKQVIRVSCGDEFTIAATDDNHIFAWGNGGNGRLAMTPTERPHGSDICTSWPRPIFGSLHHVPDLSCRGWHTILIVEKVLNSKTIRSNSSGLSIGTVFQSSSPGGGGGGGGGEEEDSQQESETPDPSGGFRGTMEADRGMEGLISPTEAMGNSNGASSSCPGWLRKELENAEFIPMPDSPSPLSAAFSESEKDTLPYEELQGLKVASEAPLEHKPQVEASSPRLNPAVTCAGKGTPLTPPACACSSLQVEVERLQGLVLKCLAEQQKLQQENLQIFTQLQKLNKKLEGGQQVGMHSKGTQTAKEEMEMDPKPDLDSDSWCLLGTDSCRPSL
As to the kind of experiment: Inhibition of NEK9 in human SKCO1 cells at 1 uM after 4 hrs using biotin labeled DIKTLNIFLTK probe by mass-spectrometric analysis relative to control. In a few lines:
as §1

The term inhibition denotes the relative decrease from the control value, in per cent.

Molecules are shown by their SMILES.

Chain of Aurora kinase B (Homo sapiens) (Q96GD4 whole entry): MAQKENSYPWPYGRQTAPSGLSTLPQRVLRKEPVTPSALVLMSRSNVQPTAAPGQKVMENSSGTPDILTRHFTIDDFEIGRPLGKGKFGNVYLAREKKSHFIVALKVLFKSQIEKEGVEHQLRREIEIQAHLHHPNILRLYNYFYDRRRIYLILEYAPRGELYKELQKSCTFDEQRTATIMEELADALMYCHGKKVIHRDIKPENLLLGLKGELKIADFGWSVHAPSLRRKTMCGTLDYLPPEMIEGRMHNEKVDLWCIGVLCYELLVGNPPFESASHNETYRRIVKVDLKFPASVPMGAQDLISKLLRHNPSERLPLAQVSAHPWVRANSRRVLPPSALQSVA

On to `C=CC(=O)Nc1ccccc1Oc1nc(Nc2cnn(CCOC)c2)ncc1Cl`, for which the inhibition in [1] is 15.1%; in assay [2] it was 30.6%; in [3] it was 13.9%; in assay [4], -8.4%; in [5] it was 16.4%; in assay [6], 65.4%. Besides, the inhibition was 52.6% in assay [7]; 1.2% in [8]; -4.5% in [9]; 0.2% in [10]; 9% in [11].

Turning to `C=CC(=O)Nc1ccccc1Nc1nc(Nc2ccc(N3CCN(C)CC3)cc2)ncc1Cl`, the inhibition is 23.8% in assay [1]; 13.2% in assay [2]; 62.7% in assay [3]; -7.2% in assay [4]; 0.8% in assay [5]; 94.4% in assay [6]. The inhibition stood at 87.2% in assay [7]; 14.6% in assay [8]; 38.2% in assay [9]; 76% in assay [10]; 3.2% in assay [11].

In the case of `COc1cc(O)c2c(c1)/C=C/C[C@H](O)[C@H](O)C(=O)/C=C\C[C@H](C)OC2=O`, the inhibition in assay [1] is 18.9%; in assay [2] it was 39.2%; in assay [3], 85.3%; in assay [4], 3.6%; in assay [5], -8.2%; in [6] it was 58.1%. Also, the inhibition in assay [7] was 59.4%; in assay [8], -6.1%; in assay [9] it was -6%; in assay [10] it was 33.6%; in assay [11] it was 24.7%.
